Counter-ions that a name gives are not always drawn.
Assays:
Format in all cases: in vivo, NMRI nu/nu mice
MPC-mCherry tumors [1] = test: Renal; details: for DAred, reduction of renal dopamine excretion [14-28 days pci] / NEred, reduction of renal norepinephrine excretion [14-28 days pci] / NMNred, reduction of renal normetanephrine excretion [14-28 days pci]: doxorubicin 6.9 µmol/kg, AN-238 0.2 µmol/kg, [^177Lu]Lu-DOTATATE 80 MBq/animal, urine LC-MS/MS, compared to control, mean ± SEM
MPC-mCherry tumors [2] = test: ^177Lu activity in MPC-mCherry tumors after treatment, monitored by PLI; details: not decay-corrected, 80 MBq/animal
In short: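 Radioligand was made by heating [177Lu]LuCl3 (pH 5.2, NH4OAc) with 14 nmol peptide at 90 °C for 20 min, giving >97% HPLC radiochemical purity. 80 MBq (1.2 nmol)/mouse was given by tail vein in Infesol 15 from 15 days pci. Tumour ROIs were thresholded on mCherry/reference fluorescence (signal/background 2). PLI signal was expressed as effective and decay-corrected 177Lu activity.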

[3] = Body weight monitoring in treated mice; details: doxorubicin 6.9 µmol/kg, AN-238 0.2 µmol/kg, [^177Lu]Lu-DOTATATE 80 MBq/animal
In short: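 Mice carrying growing MPC-mCherry tumours (5 ± 3 mm diameter) were grouped by similar mean tumour volume and randomly assigned to control or therapy; treatment began 15 days pci. Test compounds in Infesol 15 given via tail vein at 0.3 mL/30 g body weight. Three independent experiments followed an identical protocol, with data pooled.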

Row | Compound | fold more effective in reducing overall renal monoamine excretion compared to doxorubicin and AN-238 (MPC-mCherry tumors [1]; 14-28 days pci) [fold] | DAred, reduction of renal dopamine excretion [14-28 days pci] (MPC-mCherry tumors [1]) [%] | NEred, reduction of renal norepinephrine excretion [14-28 days pci] (MPC-mCherry tumors [1]) [%] | NMNred, reduction of renal normetanephrine excretion [14-28 days pci] (MPC-mCherry tumors [1]) [%] | half-life of effective ^177Lu activity in tumors (MPC-mCherry tumors [2]) [h] | body weight change after treatment [3]
1 | [^177Lu]Lu-DOTA-(Tyr^3)octreotate [[^177Lu]Lu-DOTATATE] | 2 | 97.2 ± 0.9 | 99.6 ± 1.9 | 100 ± 0.7 | 48 | 
2 | COc1cccc2c1C(=O)c1c(O)c3c(c(O)c1C2=O)C[C@@](O)(C(=O)CO)C[C@@H]3O[C@H]1C[C@H](N)[C@H](O)[C@H](C)O1 [doxorubicin, doxorubicin hydrochloride] |  | 31.5 ± 11.3 | 74.8 ± 7.5 | 77.3 ± 5.1 |  | tended to decrease immediately
